Test results as given in PMC8246884 (Journal of Medical Virology, 2020).

Experiments:
[1] = Plasma pharmacokinetics on Day 14; type: in vivo, human; settings: Day 14, coadministered with CDI‐31244
Method in brief: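 Treatment-naïve adults with chronic genotype 1 HCV and no cirrhosis took oral drugs once daily for 2 weeks: a nucleotide/NS5A inhibitor combination tablet (400 mg/100 mg) plus a non-nucleoside inhibitor, 400 mg as capsules. Plasma was sampled before the first dose on Day 1 and at 0, 1, 2, 4, 6, 8, 12 and 24 h after the Day 14 dose. Validated LC-MS/MS; per-patient non-compartmental Cmax, Cmin, tmax, AUC0–24; descriptive statistics.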

HCV = settings: cited from earlier work

Exposure [1]	Compound	HCV RNA viral load reduction (HCV)
consistent with reported values	COC[C@H]1C[C@@H](c2ncc(-c3ccc4c(c3)COc3cc5c(ccc6nc([C@@H]7CC[C@H](C)N7C(=O)[C@@H](NC(=O)OC)C(C)C)[nH]c65)cc3-4)[nH]2)N(C(=O)[C@H](NC(=O)OC)c2ccccc2)C1 [velpatasvir]	
	COc1c(-c2ccc3cc(NS(C)(=O)=O)ccc3c2)cc(-n2ccc(=O)[nH]c2=O)cc1C(C)(C)C [dasabuvir]	0.95 log10
consistent with reported values	C[C@@]1(F)[C@H](O)[C@@H](CO)O[C@H]1n1ccc(=O)[nH]c1=O [GS‐331007]	
consistent with reported values	CC(C)OC(=O)[C@H](C)N[P@](=O)(OC[C@H]1O[C@@H](n2ccc(=O)[nH]c2=O)[C@](C)(F)[C@@H]1O)Oc1ccccc1 [sofosbuvir]	
